Data: ChEMBL document CHEMBL1123757, “Selective thromboxane synthetase inhibitors and antihypertensive agents. New derivatives of 4-hydrazino-5H-pyridazino[4,5-b]indole, 4-hydrazinopyridazino[4,5-a]indole, and related compounds” (J Med Chem, 1987)

Tests used:
[1] = system: Rattus norvegicus; assay: Antihypertensive activity in spontaneously hypertensive rats (SHR) measured by percentage fall in arterial pressure (AP) at 25 mg/kg administered intraperitoneally at 5 h; format: functional, Artery; details: route intraperitoneal
Method in brief: (§1)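 Unanesthetized Okamoto-strain SHR, male and female, 8 weeks old, 300–350 g, systolic pressure ≥190 mmHg, heart rate 400–650 beats/min; five animals per dose. Given ip at 2.5 mL/kg, dissolved or suspended in normal saline or saline with 0.2% (carboxymethyl)cellulose and 1.0% Tween 80. Tail AP and CR recorded by mechanical transduction at set times; reported as percentage fall from control.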

[2] = system: Rattus norvegicus; assay: Antihypertensive activity in spontaneously hypertensive rats (SHR) measured by percentage fall in cardiac rhythm (CR) at 25 mg/kg administered intraperitoneally at 24 h;No significance; format: functional, organism-based; set-up: dose 25 mg/kg; details: Heart; method in brief: as §1
[3] = system: Rattus norvegicus; assay: Antihypertensive activity in spontaneously hypertensive rats (SHR) measured by percentage fall in cardiac rhythm (CR) at 25 mg/kg administered intraperitoneally at 3 h;No significance; format: functional, organism-based; set-up: dose 25 mg/kg; details: Heart
Method in brief: (§2)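 Conscious SHR (Okamoto strain), 8 weeks old, male and female, 300–350 g, systolic BP ≥190 mmHg, CR 400–650 beats/min. Given ip or po at 2.5 mL/kg in normal saline or saline with 0.2% (carboxymethyl)cellulose and 1.0% Tween 80. Tail AP and CR recorded by mechanical transduction at 1, 3, 5 and 24 h, five animals per dose. Effect expressed as % fall versus control.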

[4] = system: Rattus norvegicus; assay: Antihypertensive activity in spontaneously hypertensive rats (SHR) measured by percentage fall in cardiac rhythm (CR) at 25 mg/kg administered intraperitoneally at 5 h;No significance; format: functional, organism-based; set-up: dose 25 mg/kg; details: Heart; method in brief: as §2
[5] = system: Rattus norvegicus; assay: Antihypertensive activity in spontaneously hypertensive rats (SHR) measured by percentage fall in arterial pressure (AP) at 25 mg/kg administered intraperitoneally at 24 h; format: functional, Artery; details: route intraperitoneal; method in brief: as §1
[6] = system: Rattus norvegicus; assay: Antihypertensive activity in spontaneously hypertensive rats (SHR) measured by percentage fall in arterial pressure (AP) at 25 mg/kg administered intraperitoneally at 3 h; format: functional, Artery; details: route intraperitoneal; method in brief: as §1
[7] = system: Rattus norvegicus; assay: Antihypertensive activity in spontaneously hypertensive rats (SHR) measured by percentage fall in cardiac rhythm (CR) at 25 mg/kg administered intraperitoneally at 24 h; format: functional, Heart; details: route intraperitoneal; method in brief: as §1
[8] = system: Rattus norvegicus; assay: Antihypertensive activity in spontaneously hypertensive rats (SHR) measured by percentage fall in cardiac rhythm (CR) at 25 mg/kg administered intraperitoneally at 3 h; format: functional, Heart; details: route intraperitoneal; method in brief: as §1
[9] = system: Rattus norvegicus; assay: Antihypertensive activity in spontaneously hypertensive rats (SHR) measured by percentage fall in cardiac rhythm (CR) at 25 mg/kg administered intraperitoneally at 5 h; format: functional, Heart; details: route intraperitoneal; method in brief: as §2
[10] = species: Homo sapiens; assay: In vitro inhibition of platelet aggregation induced by […] (PRP incubated for 5 minutes at 37 degree C) at 10e-5 M; No significance; format: functional
[11] = species: Homo sapiens; assay: In vitro inhibition of platelet aggregation induced by AA (PRP incubated for 60 minutes at 37 degree C) at 10e-5 M; No significance; format: functional
Method in brief: (§3)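 Human venous blood anticoagulated with 3.8% sodium citrate (1:9). PRP from centrifugation at 800 rpm for 10 min at room temperature. Count adjusted with PPP to […]. Compound in saline with 10% ethylene glycol is added to PRP and incubated at 37 °C before the agonist. Agonists: ADP 2×10^-5 M, AA 0.6 mM, PGH2 2.8 μM, adrenaline 0.6 μM. Born absorbance aggregometry; n = 5.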

[12] = species: Homo sapiens; assay: In vitro inhibition of platelet aggregation induced by ADP-II (PRP incubated for 5 minutes at 37 degree C) at 10e-5 M; No significance; format: functional; method in brief: as §3
[13] = species: Homo sapiens; assay: In vitro inhibition of platelet aggregation induced by ADP-II (PRP incubated for 60 minutes at 37 degree C) at 10e-5 M; format: functional; details: 1 h; method in brief: as §3
[14] = species: Homo sapiens; assay: In vitro inhibition of platelet aggregation induced by ADP-II (PRP incubated for 5 minutes at 37 degree C) at 10e-5 M; format: functional; method in brief: as §3
[15] = system: Rattus norvegicus; assay: Antihypertensive activity in spontaneously hypertensive rats (SHR) measured by percentage fall in arterial pressure (AP) at 25 mg/kg administered intraperitoneally at 3 h;No significance; format: functional, organism-based; set-up: dose 25 mg/kg; details: Artery; method in brief: as §1
[16] = system: Rattus norvegicus; assay: Antihypertensive activity in spontaneously hypertensive rats (SHR) measured by percentage fall in arterial pressure (AP) at 25 mg/kg administered intraperitoneally at 5 h;No significance; format: functional, organism-based; set-up: dose 25 mg/kg; details: Artery; method in brief: as §1
[17] = system: Rattus norvegicus; assay: Antihypertensive activity in spontaneously hypertensive rats (SHR) measured by percentage fall in cardiac rhythm (CR) at 25 mg/kg administered intraperitoneally at 1 h;No significance; format: functional, organism-based; set-up: dose 25 mg/kg; details: Heart; method in brief: as §1
[18] = system: Rattus norvegicus; assay: Antihypertensive activity in spontaneously hypertensive rats (SHR) measured by percentage fall in arterial pressure (AP) at 25 mg/kg administered intraperitoneally at 1 h;No significance; format: functional, organism-based; set-up: dose 25 mg/kg; details: Artery; method in brief: as §1
[19] = system: Rattus norvegicus; assay: Antihypertensive activity in spontaneously hypertensive rats (SHR) measured by percentage fall in arterial pressure (AP) at 25 mg/kg administered intraperitoneally at 24 h;No significance; format: functional, organism-based; set-up: dose 25 mg/kg; details: Artery; method in brief: as §1
[20] = system: Rattus norvegicus; assay: Antihypertensive activity in spontaneously hypertensive rats (SHR) measured by percentage fall in arterial pressure (AP) at 25 mg/kg administered perorally at 3 h; format: functional, Artery; details: route oral
Method in brief: (§4)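 Oral dosing at 2.5 mL/kg to unanesthetized male and female Okamoto-strain SHR (8 weeks old, 300–350 g, systolic pressure ≥190 mmHg, heart rate 400–650 beats/min), five per dose. Vehicle was normal saline or saline with 0.2% (carboxymethyl)cellulose and 1.0% Tween 80. AP measured on the tail by mechanical transduction at set times; expressed as percentage fall from control.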

[21] = system: Rattus norvegicus; assay: Antihypertensive activity in spontaneously hypertensive rats (SHR) measured by percentage fall in arterial pressure (AP) at 25 mg/kg administered perorally at 5 h; format: functional, Artery; details: route oral; method in brief: as §4
[22] = system: Rattus norvegicus; assay: Antihypertensive activity in spontaneously hypertensive rats (SHR) measured by percentage fall in arterial pressure (AP) at 5 mg/kg administered intraperitoneally at 24 h; format: functional, Artery; details: route intraperitoneal; method in brief: as §1
[23] = system: Rattus norvegicus; assay: Antihypertensive activity in spontaneously hypertensive rats (SHR) measured by percentage fall in arterial pressure (AP) at 5 mg/kg administered intraperitoneally at 5 h; format: functional, Artery; details: route intraperitoneal; method in brief: as §1
[24] = system: Rattus norvegicus; assay: Antihypertensive activity in spontaneously hypertensive rats (SHR) measured by percentage fall in arterial pressure (AP) at 25 mg/kg administered perorally at 24 h; format: functional, Artery; details: route oral; method in brief: as §4
[25] = system: Rattus norvegicus; assay: Antihypertensive activity in spontaneously hypertensive rats (SHR) measured by percentage fall in cardiac rhythm (CR) at 1 mg/kg administered intraperitoneally at 24 h; format: functional, Heart; details: route intraperitoneal; method in brief: as §1
[26] = system: Rattus norvegicus; assay: Antihypertensive activity in spontaneously hypertensive rats (SHR) measured by percentage fall in cardiac rhythm (CR) at 1 mg/kg administered intraperitoneally at 3 h; format: functional, Heart; details: route intraperitoneal; method in brief: as §1
[27] = system: Rattus norvegicus; assay: Antihypertensive activity in spontaneously hypertensive rats (SHR) measured by percentage fall in cardiac rhythm (CR) at 1 mg/kg administered intraperitoneally at 5 h; format: functional, Heart; details: route intraperitoneal; method in brief: as §1
[28] = system: Rattus norvegicus; assay: Antihypertensive activity in spontaneously hypertensive rats (SHR) measured by percentage fall in cardiac rhythm (CR) at 25 mg/kg administered perorally at 3 h; format: functional, Heart; details: route oral; method in brief: as §2
[29] = system: Rattus norvegicus; assay: Antihypertensive activity in spontaneously hypertensive rats (SHR) measured by percentage fall in cardiac rhythm (CR) at 5 mg/kg administered intraperitoneally at 3 h; format: functional, Heart; details: route intraperitoneal; method in brief: as §2
[30] = system: Rattus norvegicus; assay: Antihypertensive activity in spontaneously hypertensive rats (SHR) measured by percentage fall in arterial pressure (AP) at 5 mg/kg administered intraperitoneally at 3 h; format: functional, Artery; details: route intraperitoneal; method in brief: as §1
[31] = system: Rattus norvegicus; assay: Antihypertensive activity in spontaneously hypertensive rats (SHR) measured by percentage fall in cardiac rhythm (CR) at 25 mg/kg administered intraperitoneally at 1 h; format: functional, Heart; details: route intraperitoneal; method in brief: as §1
[32] = system: Rattus norvegicus; assay: Antihypertensive activity in spontaneously hypertensive rats (SHR) measured by percentage fall in arterial pressure (AP) at 25 mg/kg administered intraperitoneally at 1 h; format: functional, Artery; details: route intraperitoneal; method in brief: as §1

Row | SMILES | Decrease in AP [1] [%] | Decrease in CR [2] | Decrease in AP [5] [%] | Decrease in AP [6] [%] | Decrease in CR [8] [%] | Decrease in CR [9] [%] | Decrease in AP [32] [%] | other results
1 | COc1ccc2[nH]c3c(cnn4nnnc34)c2c1 | 8 | No significant values | 6 | 12 |  |  |  | Decrease in CR [3]: No significant values; Decrease in CR [4]: No significant values
2 | COc1ccc2[nH]c3c(N/N=C\c4ccccc4)nncc3c2c1 | 8 |  |  | 6 | -20 |  |  | Decrease in CR [7]: -13%
3 | COc1ccc2[nH]c3c(NN=C(C)C)nncc3c2c1 | 14 |  | 7 | 13 | -11 | -8 |  | Decrease in CR [7]: -10%
4 | COc1ccc2c(c1)cc1c(O)nncn12 |  |  |  |  |  |  |  | inhibition [10]: No significant values; inhibition [11]: No significant values; inhibition [12]: No significant values; inhibition at 10 µM [13]: 100%
5 | COc1ccc2c(c1)cc1c(NN)nncn12 [listing 1 of 2 here] |  |  |  |  |  |  |  | inhibition at 10 µM [14]: 100%; inhibition at 10 µM [13]: 100%
6 | COc1ccc2c(c1)cc1c(NN)nncn12 [listing 2 of 2 here] |  | No significant values |  |  |  |  |  | inhibition [10]: No significant values; Decrease in AP [15]: No significant values; Decrease in AP [16]: No significant values; inhibition [11]: No significant values; Decrease in CR [17]: No significant values; Decrease in CR [3]: No significant values; Decrease in CR [4]: No significant values; Decrease in AP [18]: No significant values; Decrease in AP [19]: No significant values
7 | NNc1[nH]ncc2c3cc(OCc4ccccc4)ccc3nc1-2 | 13 |  | 7 | 12 | 15 | 20 |  | Decrease in AP [20]: 6%; Decrease in AP [21]: 10%; Decrease in AP [22]: 7%; Decrease in AP [23]: 13%; Decrease in AP [24]: 5%; Decrease in CR [25]: 9%; Decrease in CR [26]: 8%; Decrease in CR [27]: 6%; Decrease in CR [28]: 21%; Decrease in CR [29]: 16%; Decrease in CR [7]: 7%; Decrease in AP [30]: 5%
8 | CCOc1ccc2[nH]c3c(NN)nncc3c2c1 | 24 |  | 5 | 28 | -11 | -9 | 29 | Decrease in CR [31]: -20%
9 | CCOc1ccc2[nH]c3c(S)nncc3c2c1 |  | No significant values |  | 5 |  |  | 10 | Decrease in AP [16]: No significant values; Decrease in CR [17]: No significant values; Decrease in CR [3]: No significant values; Decrease in CR [4]: No significant values; Decrease in AP [19]: No significant values
10 | COc1ccc2c(c1)cc1c(NN)nncn12.Cl |  |  |  |  |  |  | 9 | 
11 | Cl.NNc1[nH]ncc2c3cc(OCc4ccccc4)ccc3nc1-2 | 28 |  | 9 | 33 | -13 | -15 | 18 | Decrease in CR [31]: -7%; Decrease in CR [7]: -16%
12 | COc1ccc2c(c1)cc1c(S)nncn12 |  |  |  |  |  |  |  | inhibition [10]: No significant values; inhibition [11]: No significant values; inhibition [12]: No significant values; inhibition at 10 µM [13]: 100%
13 | COc1ccc2[nH]c3c(cnn4c(C)nnc34)c2c1 | 8 | No significant values |  | 10 | -5 | 7 |  | Decrease in AP [19]: No significant values
14 | NNc1[nH]ncc2c3cc(OCc4ccccc4)ccc3nc1-2.O=S(=O)(O)O | 26 |  |  | 32 | 7 | 8 | 21 | Decrease in CR [31]: 9%
15 | COc1ccc2[nH]c3c(NN)nncc3c2c1 | 30 |  | 5 | 32 | -8 | -10 | 17 | Decrease in CR [31]: -8%
16 | COc1ccc2[nH]c3c(cnn4cnnc34)c2c1 | 11 | No significant values |  |  | 10 |  |  | Decrease in AP [15]: No significant values; Decrease in CR [4]: No significant values; Decrease in AP [19]: No significant values
